Compound activity: PubChem, Sanford-Burnham Center for Chemical Genomics
Most compounds without a hit are left out; they make up all but 2.5% or so of the library.
SENP6 block – blocks the human protease SENP6 | Q9GZR1 | Recombinant SENP6 catalytic domain, aminoluciferin luminescence | inhibition, % at 10 µM | 330,000 compounds, 1.8% hits | AID 2599;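 active = inhibition above about 50% at the single tested dose, limit read from the data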;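 also: plate controls were DMSO wells with enzyme for no effect and DMSO wells lacking enzyme for full effect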
SENP1 FRET inh – blocks the human SENP1 SUMO protease catalytic domain. inhibition, % at 10 µM. AID 624204. recombinant SENP1 catalytic domain, CyPet-SUMO1-YPet FRET cleavage. 360,000 compounds, 0.21% hits. Q9P0U3;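 active = inhibition at least 30% at 10 µM, raw YFP signal under a set limit, fluorescence ratio 0.5 to 1.5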;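 also: 0% = enzyme with DMSO and 100% = no enzyme wells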
Target sequence (Q9P0U3 419-644 limits assumed): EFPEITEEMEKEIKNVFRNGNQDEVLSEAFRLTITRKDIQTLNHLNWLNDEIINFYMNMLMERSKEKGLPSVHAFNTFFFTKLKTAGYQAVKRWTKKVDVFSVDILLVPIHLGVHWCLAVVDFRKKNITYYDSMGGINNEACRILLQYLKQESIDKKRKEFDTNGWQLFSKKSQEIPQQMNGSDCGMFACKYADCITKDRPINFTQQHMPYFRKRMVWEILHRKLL
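Compound: 10 µM single point, 0.5% DMSO; Test system: hSENP1 catalytic domain, recombinant; Timing: 50 min reaction at room temperature; Technique: FRET, CFP and YFP emission; Control set: no-enzyme wells low, DMSO-plus-enzyme wells high control.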
SENP7 block – inhibitors of human SENP7 protease; Q9BQF6; recombinant SENP7, Z-RLRGG-aminoluciferin luminescence, 40 min; inhibition, % at 5 µM; 330,000 compounds, 1.5% hits;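 active = inhibition above about 50% at the single test dose, limit read from the data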;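 also: plate controls were DMSO with enzyme for no effect and no enzyme buffer wells for full effect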
SENP8 block-1 – inhibitors of human SENP8 protease | Q96LD8 | recombinant SENP8, Nedd8 substrate fluorescence | inhibition, % at 20 µM | 360,000 compounds, 0.64% hits | AID 602440; in the data active = inhibition mostly above about 40%, no sharp cut-off; inactive = mostly below about 27%
SENP8 block-2 – blocks the human protease SENP8. Q96LD8. purified SENP8, Z-RLRGG-aminoluciferin cleavage, luminescence. inhibition, % at 10 µM. 330,000 compounds, 1.2% hits; in the data active = inhibition above about 50%
SENP8 confirm – human SENP8 inhibition, confirmed. shares compounds with SENP7 block. Recombinant SENP8, Z-RLRGG-aminoluciferin luminescence, 60 min. inhibition, % at 12.5 µM. 6,200 compounds, 40% hits. AID 488912;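 active = mean inhibition across replicates above about 50%, limit read from the data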
SENP6 conf – confirmation of human SENP6 protease inhibitors; recombinant SENP6, Z-RLRGG-aminoluciferin luminescence; 6,200 compounds, 58% hits; inhibition, % at 12.5 µM; shares compounds with SENP7 block
SENP7 confirm – confirmation of human SENP7 protease inhibitors. shares compounds with SENP7 block. recombinant SENP7, Z-RLRGG-aminoluciferin luminescence, 40 min. inhibition, % at 12.5 µM. 6,200 compounds, 69% hits
Casp3 SENP sel – selectivity test for SENP inhibitors: human caspase-3 inhibition; shares compounds with SENP7 block; purified caspase-3, Z-DEVD-aminoluciferin luminescence, 60 min; inhibition, % at 12.5 µM; 6,200 compounds, 60% hits;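 active = mean inhibition above about 50%, limit read from the data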;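 also: plate controls were enzyme with DMSO for no effect and wells without caspase-3 for full effect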
Target sequence (P42574 28-227 limits assumed): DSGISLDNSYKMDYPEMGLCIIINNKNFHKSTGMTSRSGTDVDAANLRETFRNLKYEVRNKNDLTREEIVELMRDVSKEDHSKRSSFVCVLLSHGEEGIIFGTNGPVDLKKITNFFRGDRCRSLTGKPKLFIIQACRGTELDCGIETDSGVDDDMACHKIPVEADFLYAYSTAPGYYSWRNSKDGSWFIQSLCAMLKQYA
SENP luc ctr – counter-screen for SENP inhibitors: luminescence interference. Pre-incubated SENP8/Z-RLRGG-aminoluciferin, luciferase luminescence interference. shares compounds with SENP7 block. 6,200 compounds, 39% hits. inhibition, % at 12.5 µM. AID 488919;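 active = mean inhibition above about 50% when retested at one dose, limit read from the data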;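 also: plate controls were DMSO wells with completed reaction for no effect and substrate without enzyme for full effect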
Starred values were filed as active, the others as inactive; i = inactive; · = not tested or not shown.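 The calls were made as follows, unless noted: active = mean inhibition above about 50% in the one-dose retest (limit read from the data); inactive = the rest.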

SMILES	SENP6 block	SENP1 FRET inh	SENP7 block	SENP8 block-1	SENP8 block-2	SENP8 confirm	SENP6 conf	SENP7 confirm	Casp3 SENP sel	SENP luc ctr
CCOc1ccc(NC(=O)Nc2ccon2)cc1	55*	-1	54*	-3	15	22	21	67*	74*	23
Cc1ccc2nc(NC(=O)c3ccccn3)sc2c1	96*	2	96*	-55	95*	58*	81*	93*	84*	11
Nc1ccc(-c2nc3cc(N)ccc3o2)cc1	52*	-10	41	-469	17	43	34	77*	67*	52*
O=c1c2ccccc2oc2cc(C#CC3(O)CCCCC3)ccc12	98*	1	99*	11	95*	98*	99*	102*	94*	75*
CCN1CCN(S(=O)(=O)c2ccc(Cl)c(C(=O)Nc3nnc(C)s3)c2)CC1	-10	1	0	-1	-3	·	·	·	·	·
CCCCCCN1C=CC(=C2C(=O)c3ccccc3C2=O)C=C1	87*	48*	76*	17	85*	2	2	-4	-5	-2
CCOc1ccc(NC(=O)CCC(=O)N/N=C(\C)c2cccs2)cc1	-8	1	6	1	-10	·	·	·	·	·
O=[N+]([O-])c1ccc2nc(-c3ccncc3)[nH]c2c1	78*	-1	51*	20	64*	39	60*	88*	86*	74*
COc1cccc2oc3ccc(C#Cc4ccccn4)cc3c(=O)c12	100*	-6	100*	i	94*	73*	90*	100*	91*	75*
CC(C)(C)S(=O)(=O)N1C[C@H]2C(=CC[C@@H]3C(=O)N(c4ccccc4)C(=O)[C@@H]32)[C@H]1CCO	·	-2	·	-2	·	·	·	·	·	·
CCCOC(=O)c1ccc(NC(=O)c2ccoc2C)cc1	95*	3	93*	17	89*	94*	95*	101*	92*	66*
COc1ccc(OC)c(NC(=O)COC(=O)c2n[nH]c3ccccc23)c1	4	5	0	5	4	·	·	·	·	·
Oc1cccc2ccc(/C=C/c3c(F)cccc3Cl)nc12	95*	3	94*	-33	85*	23	60*	37	64*	4
O=C(NCc1ccccc1F)C1CCCN1C(=O)Nc1ccc(Cl)cc1 (centres undefined)	-2	1	3	13	0	·	·	·	·	·
COc1cccc(C(=O)/C=C2\Sc3ccccc3N2C)c1	10	-144	50	-401	60*	-6	73*	93*	73*	19
O=S(=O)(Cc1ccccc1)C(CCCc1ccccc1)S(=O)(=O)Cc1ccccc1	·	0	·	5	·	·	·	·	·	·
COc1cccc(-c2csc(N3CCN(CC(=O)NNC(=O)c4ccc(Br)cc4)CC3)n2)c1	-3	1	101*	5	2	-8	-5	3	2	-6
NS(=O)(=O)Cc1noc2ccccc12	-6	1	10	3	6	·	·	·	·	·
Cc1ccc(-c2csc(NC(=O)c3cccc(C)c3)c2C(=O)O)cc1	97*	-2	69*	-98	92*	-7	96*	100*	91*	84*
COc1cc(OC)c(C(=O)OCC(=O)N2CCOCC2)cc1OC	-19	-1	1	11	-8	·	·	·	·	·
O=C(O)c1cccc(N/N=C/c2ccc(F)c(F)c2)c1	101*	0	2	-19	94*	99*	99*	102*	86*	98*
O=C(/C=C/c1ccc2c(c1)OCO2)Nc1ccc(Cl)cn1	4	-1	54*	-373	-2	-27	-17	9	6	-3
COc1ccc(C(=O)Nc2nc3ccccc3[nH]2)cc1OC	-10	-1	-10	-20	-19	·	·	·	·	·
